Myeloid diff 2: myeloid differentiation induction | 360,000 compounds, 1% hits | calls only at 10 µM | ER-HoxA9 myeloid progenitors, lysozyme-GFP differentiation, flow cytometry | AID 624256;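 active = normalized GFP-positive differentiation at or above the plate's own cutoff, the solvent-only control mean plus 3 SD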;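 also: cells exposed to compound for four days before flow analysis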
SENP1 FRET inh: inhibitors of human SENP1 SUMO protease catalytic domain; recombinant SENP1 catalytic domain, CyPet-SUMO1-YPet FRET cleavage; inhibition, % at 10 µM; 360,000 compounds, 0.21% hits;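 active = inhibition at least 30% at 10 µM, raw YFP signal under a set limit, fluorescence ratio 0.5 to 1.5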;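 also: 0% = enzyme with DMSO and 100% = no enzyme wells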
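Assay system: hSENP1 catalytic domain, recombinant. Amount: SENP1 enzyme, 20 pM final. Schedule: 50 min reaction, RT, dark. Technique: FRET, CFP and YFP emission. Control set: no-enzyme wells low, DMSO-plus-enzyme wells high control.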
MIN6 prolif: induces beta-cell replication in MIN6 cells; proliferation, % at 10 µM; AID 2380; MIN6 cells proliferation, ATPlite luminescence, 48 h; cells starved in 0.2% serum; 100% = growth in 10% serum; 330,000 compounds, 0.29% hits;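 active = compounds whose signal lies at least 3.5 SD above the mean of all wells on their plate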;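 also: 0% = DMSO-treated cells in low-serum medium and 100% = 10% serum control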
NRP1-CendR mod: NRP-1/CendR interaction modulation; O14786; FAM-RPARPAR peptide binding to NRP-1, fluorescence polarization; inhibition, % at 25 µM; 360,000 compounds, 0.85% hits; AID 602438;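 active = inhibition or corrected inhibition above about 18%, plus a signal ratio from 0.5 to 1.5, limit read from the data, passing the limit was not always enough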
Target sequence (O14786 whole entry, looked up): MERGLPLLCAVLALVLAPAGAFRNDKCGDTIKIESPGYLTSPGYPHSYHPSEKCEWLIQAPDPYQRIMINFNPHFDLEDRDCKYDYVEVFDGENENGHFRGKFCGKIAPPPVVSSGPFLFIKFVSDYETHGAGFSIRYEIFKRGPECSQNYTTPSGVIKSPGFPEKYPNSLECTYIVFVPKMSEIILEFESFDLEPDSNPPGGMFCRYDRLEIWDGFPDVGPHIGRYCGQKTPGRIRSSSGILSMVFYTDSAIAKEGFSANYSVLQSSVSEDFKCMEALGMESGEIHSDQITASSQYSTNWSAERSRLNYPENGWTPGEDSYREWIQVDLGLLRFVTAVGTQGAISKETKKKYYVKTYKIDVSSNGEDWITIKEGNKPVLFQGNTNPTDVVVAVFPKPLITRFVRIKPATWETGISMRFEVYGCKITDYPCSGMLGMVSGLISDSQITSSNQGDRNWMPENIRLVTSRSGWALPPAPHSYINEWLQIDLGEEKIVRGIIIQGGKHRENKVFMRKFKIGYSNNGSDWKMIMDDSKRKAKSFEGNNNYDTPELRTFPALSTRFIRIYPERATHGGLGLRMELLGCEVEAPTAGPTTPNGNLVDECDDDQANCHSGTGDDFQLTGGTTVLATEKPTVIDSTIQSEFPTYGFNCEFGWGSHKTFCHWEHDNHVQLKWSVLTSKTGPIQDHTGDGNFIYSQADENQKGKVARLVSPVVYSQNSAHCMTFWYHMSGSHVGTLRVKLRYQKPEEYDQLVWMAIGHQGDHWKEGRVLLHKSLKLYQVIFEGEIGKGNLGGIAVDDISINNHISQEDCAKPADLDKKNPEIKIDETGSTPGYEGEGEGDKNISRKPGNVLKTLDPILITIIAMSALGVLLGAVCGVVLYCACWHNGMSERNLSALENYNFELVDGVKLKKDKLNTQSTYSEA
DAGLB inh: blocks human DAGLB lipase activity. 340,000 compounds, 0.059% hits. Q8NCG7. AID 504411. HEK293T DAGLB membrane lysate, EnzChek fluorogenic substrate. inhibition, % at 5.17 µM; in the data active = inhibition above about 34%;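 also: 0% = enzyme with vehicle and 100% = wells lacking enzyme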
MT1-MMP act inh: inhibitors of human MT1-MMP activation; P50281; HT1080 RFP-PRO-GFP cells, GFP/RFP ratio fluorescence, overnight; percent of plate control window, DMSO zero; GFP/RFP ratio change, % at 20 µM; 360,000 compounds, 0.061% hits; AID 651647;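 active = GFP/RFP ratio change of at least 30% with cell ATP level not reduced by more than half and red fluorescence within 50% of control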
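Material – HT1080 RFP-PRO-GFP cells · Control set – DMSO wells and RFP-L50D-GFP cells · Incubation – overnight cell settling, then overnight compound exposure, 37 °C, 5% CO2 · Compound dosing – single-point 20 µM compound, 1% DMSO · Read-out – GFP/RFP fluorescence ratio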
Myeloid diff CP1: myeloid differentiation induction. shares compounds with Myeloid diff 2. 2,300 compounds, 2% hits. ER-HoxA9 myeloid progenitors, GFP/Mac1 double-positive flow. AID 651706. calls only;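 active = share of green or green-and-red cells above 9 and 9% in run 1 or 4 and 3% in run 2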
GFP autofluor: counter-screen for myeloid differentiation promoters: compound fluorescence | shares compounds with Myeloid diff 2 | ER-HoxA9 myeloid progenitors, no estrogen, GFP autofluorescence flow cytometry; vehicle wells 0%, positive control 100% | fluorescence response, % (test concentration not listed) | 2,300 compounds, 7.4% hits;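 active = over 5% cells positive for green fluorescent reporter, or over 2% positive for both it and APC stain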;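 also: range taken on the double positive population between DMSO and positive control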
Numbers without * were called inactive; i = inactive; · = not tested or not shown; + = active, no number. An excerpt weighted towards active compounds, which were near 2.4% of everything screened.

SMILES	Myeloid diff 2	SENP1 FRET inh	MIN6 prolif	NRP1-CendR mod	DAGLB inh	MT1-MMP act inh	Myeloid diff CP1	GFP autofluor
COc1cc(NC(=O)CCCl)cc(-n2cnnn2)c1	i	0	0	3	1	-1	·	·
CC1=C(CC(=O)c2ccccc2)C(=O)c2ccccc2C1=O	+	-3	-6	-14	-2	-32	i	4.2*
O=C(COC(=O)c1ccc(O)cc1O)Nc1cccc2ccccc12	i	3	-3	-12	1	3	·	·
S=c1[nH]nc(C2CCCCC2)n1/N=C/c1cccc(Br)c1	i	2	2	3	-3	1	·	·
Cc1cc(C(=O)N/N=C/c2cccc3ccccc23)c(C)o1	i	1	-2	7	0	5	·	·
O=C(NCc1cccc(C(F)(F)F)c1)c1ccc2sc(C3=C[C@@H](O)[C@@H](O)[C@@H](CO)O3)nc2c1	i	-4	·	-26	·	-2	·	·
CCS(=O)(=O)N1CCC(C(=O)NCc2ccccc2OC)CC1	+	2	-1	0	0	-2	i	0
O=C1N/C(=C/c2cccn2-c2ccccc2)C(=O)N1Cc1ccc(F)cc1	i	-27	-3	-12	1	8	·	·
CC(C(=O)Nc1c2c(cc3c1CCC3)CCC2)N1CCCC1 (stereo unspecified)	i	3	0	8	-1	1	·	·
CC(Oc1ccc(Cl)cc1Cl)C(=O)NCCCn1ccnc1 (stereo unspecified)	+	-1	3	2	6	0	i	0
CCOC(=O)C1CCCN(C(=O)CNS(=O)(=O)c2ccc(Br)s2)C1 (stereo unspecified)	+	0	-1	6	4	0	i	0
Cc1ccc(C(=O)NCCCc2ccccc2)c(Cl)c1	i	3	-5	-6	-12	5	·	·
N#Cc1cccc(Oc2ccc(-c3cnc4ccccc4n3)cc2)c1C#N	i	0	3	-11	2	6	·	·
CCOP(=O)(OCC)C(NC(=O)Nc1cccc(Cl)c1)C(N)=O (stereo unspecified)	i	1	-1	4	0	-12	·	·
CC(C)(C)NC(=O)CCc1ncc(C(F)(F)F)cc1Cl	i	1	-2	0	-6	10	·	·
CCN(CC)CCNC(=O)c1cc2c(-c3ccc(Cl)cc3)nn(C)c2s1	+	-7	-8	0	3	-1	i	0
CCOC(=O)CON1C(=O)C(=O)N(OCC(=O)OCC)[C@H]2CCCC[C@H]21	i	2	-1	13	-1	0	·	·
CCN(CC(=O)Nc1c(F)cccc1F)C(=O)CC1CCCC1	i	1	3	-17	4	6	·	·
Cc1ccc(-c2cc(=O)c3cc(F)ccc3[nH]2)cc1	i	1	-1	2	1	0	·	·
O=[N+]([O-])c1ccccc1-c1ccc(C(=S)N2CCN(c3ccccc3)CC2)o1	+	-2	-4	-2	8	-1	i	0
CCCCN1C(N)=NC[C@@H]1Cc1ccc(O)cc1	+	-3	1	6	2	-2	i	1
CCCCC(O)(CCCC)C(=O)NN(C(=O)OCC)c1ccccc1	i	1	0	5	0	1	·	·
Brc1ccc2cccnc2c1	i	1	-2	-8	-2	0	·	·
N#CC(c1ccccc1)c1ccc([N+](=O)[O-])cc1 (stereo unspecified)	i	1	·	14	·	1	·	·
CC(=O)Nc1ccc(N/C(=N\S(=O)(=O)c2ccccc2)c2ccccc2)cc1	i	-1	1	2	2	-4	·	·
CSc1ccc(C2C(C#N)=C(N)N(c3ccccc3)C3=C2C(=O)CCC3)cc1 (stereo unspecified)	i	-18	-2	-17	3	-4	·	·

Source: PubChem BioAssay (several laboratories)
